# Assays:
# Assay type in all cases: functional
# [1] = tested on: Nakaseomyces glabratus; experiment: Antifungal activity against Candida glabrata clinical isolate obtained from cervicovaginal candidiasis patient assessed as susceptible isolates by broth microdilution method
# Method in brief: (§1)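 C. glabrata isolates were recovered from cervicovaginal swabs. Species was identified by in-house species-specific real-time PCR and confirmed on chromogenic Candida agar. Susceptibility was tested by CLSI M27-A2 broth microdilution, and isolates were classed as S, S-DD or R from the MIC. Voriconazole categories used proposed breakpoints.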
# [2] = tested on: Nakaseomyces glabratus; experiment: Antifungal activity against Candida glabrata clinical isolate obtained from cervicovaginal candidiasis patient assessed as susceptible dose-dependent isolates by broth microdilution method; method in brief: as §1
# [3] = tested on: Nakaseomyces glabratus; experiment: Antifungal activity against Candida glabrata clinical isolate obtained from vulvovaginal candidiasis patient assessed as susceptible isolates by broth microdilution method; method in brief: as §1
# [4] = tested on: Nakaseomyces glabratus; experiment: Antifungal activity against Candida glabrata clinical isolate overexpressing CDR1 gene obtained from cervicovaginal candidiasis patient assessed as resistant isolates by broth microdilution method
# Method in brief: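 Cervicovaginal swab isolates were classed by CLSI M27-A2 broth microdilution MIC. For expression, RNA came from mid-log cultures, column-purified and DNase-treated. Duplex qRT-PCR measured CDR1 (also PDH1, PDR1) against ACT1 as control, in triplicate independent amplifications from the same RNA. A ≥3-fold rise in CDR1 expression […].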
# [5] = tested on: Nakaseomyces glabratus; experiment: Antifungal activity against Candida glabrata clinical isolate obtained from vulvovaginal candidiasis patient assessed as resistant isolates by broth microdilution method; method in brief: as §1
SMILES,Activity [1],Activity [2],Activity [3],Activity [4],Activity [5]
OC(Cn1cncn1)(Cn1cncn1)c1ccc(F)cc1F [FLUCONAZOLE],30.9%,42.2%,15.2%,26.9%,51.8%
Clc1ccc(COC(Cn2ccnc2)c2ccc(Cl)cc2Cl)c(Cl)c1 (stereo not given) [MICONAZOLE],100%,0%,,,
C[C@@H](c1ncncc1F)[C@](O)(Cn1cncn1)c1ccc(F)cc1F [VORICONAZOLE],62.3%,13.7%,,24%,

# From ChEMBL document CHEMBL1275490, “Antifungal resistance of Candida glabrata vaginal isolates and development of a quantitative reverse transcription-PCR-based azole susceptibility assay” (2008)
